In ChEMBL document CHEMBL2346540 (J Med Chem, 2013):

Experiments:
Type in all cases: ADME
Cytochrome P450 3A4 [1] = target: T1, Cytochrome P450 3A4 (Homo sapiens, UniProt P08684, S119A); experiment: Binding affinity to CYP3A4 (3-22)-deleted S119A mutant (unknown origin) expressed in Escherichia coli assessed as increase in melting temperature by spectrophotometric analysis (reference value: 53.5 +/- 0.1 degC)
Cytochrome P450 3A4 [2] = target: T2, Cytochrome P450 3A4 (Homo sapiens, UniProt P08684); experiment: Binding affinity to C-terminal His-tagged wild type CYP3A4 (unknown origin) expressed in Escherichia coli assessed as spectral changes by spectrophotometric analysis relative to control
T2 sequence (P08684 whole entry): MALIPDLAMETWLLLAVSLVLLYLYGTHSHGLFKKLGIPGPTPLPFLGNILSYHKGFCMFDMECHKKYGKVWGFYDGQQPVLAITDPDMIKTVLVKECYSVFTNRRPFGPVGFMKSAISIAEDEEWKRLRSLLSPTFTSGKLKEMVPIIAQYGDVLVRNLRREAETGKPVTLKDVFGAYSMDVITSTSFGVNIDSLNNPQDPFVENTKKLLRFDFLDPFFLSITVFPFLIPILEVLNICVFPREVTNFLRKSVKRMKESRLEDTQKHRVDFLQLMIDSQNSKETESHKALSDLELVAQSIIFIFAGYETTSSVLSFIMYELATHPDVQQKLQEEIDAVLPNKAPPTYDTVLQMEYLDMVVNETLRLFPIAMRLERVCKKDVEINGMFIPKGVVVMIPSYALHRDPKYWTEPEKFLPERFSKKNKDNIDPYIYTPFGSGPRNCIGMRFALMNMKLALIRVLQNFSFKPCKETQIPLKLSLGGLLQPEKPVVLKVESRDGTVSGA
Method in brief: (§1)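 Spectrophotometric titration of purified enzyme with small aliquots of ligand in DMSO (final solvent ≤2%) in 50 mM phosphate, pH 7.4, 20% glycerol, 1 mM dithiothreitol; spectra recorded at room temperature and spectral dissociation constant Ks derived from absorbance change vs ligand concentration.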

Cytochrome P450 3A4 [3] = target: T2, Cytochrome P450 3A4; experiment: Binding affinity to C-terminal His-tagged wild type CYP3A4 (unknown origin) expressed in Escherichia coli assessed as increase in melting temperature by spectrophotometric analysis (reference value: 52.1 +/- 0.1 degC)
Cytochrome P450 3A4 [4] = target: T2, Cytochrome P450 3A4; experiment: Binding affinity to C-terminal His-tagged wild type CYP3A4 (unknown origin) expressed in Escherichia coli by spectrophotometric analysis; conditions: read-out: Ks; method in brief: as §1
Cytochrome P450 3A4 [5] = target: T1, Cytochrome P450 3A4; experiment: Binding affinity to CYP3A4 (3-22)-deleted S119A mutant (unknown origin) expressed in Escherichia coli by stopped flow assay
Cytochrome P450 3A4 [6] = target: T1, Cytochrome P450 3A4; experiment: Binding affinity to CYP3A4 (3-22)-deleted S119A mutant (unknown origin) expressed in Escherichia coli by spectrophotometric analysis; conditions: read-out: Ks; method in brief: as §1
Cytochrome P450 3A4 [7] = target: T2, Cytochrome P450 3A4; experiment: Inhibition of C-terminal His-tagged wild type CYP3A4 (unknown origin)-mediated hydroxylation of 7-benzyloxy-4-trifluoromethylcoumarin expressed in Escherichia coli after 5 mins by fluorimetric analysis
Method in brief: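 Reconstituted system at room temperature: CYP3A4 (0.3 μM) with rat CPR (0.6 μM) in 25 mM phosphate, pH 7.4, 3 mM MgCl2, preincubated 5 min with inhibitor with or without 100 μM NADPH, then 50 μM BFC added.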

Cytochrome P450 3A4 [8] = target: T2, Cytochrome P450 3A4; experiment: Binding affinity to C-terminal His-tagged wild type CYP3A4 (unknown origin) expressed in Escherichia coli assessed as rate constant of fast phase of reaction by stopped flow assay
CYP3A4 = CYP3A4 (Homo sapiens, UniProt P08684); experiment: Ratio of ritonavir IC50 to compound IC50 for C-terminal His-tagged wild type CYP3A4 (unknown origin); conditions: read-out: Ratio IC50
CYP3A4, sequence (P08684 whole entry): as above

Cytochrome P450 3A4 [9] = target: T2, Cytochrome P450 3A4; experiment: Ratio of ritonavir Ks to compound Ks for C-terminal His-tagged wild type CYP3A4 (unknown origin)
Cytochrome P450 3A4 [10] = target: T2, Cytochrome P450 3A4; experiment: Binding affinity to C-terminal His-tagged wild type CYP3A4 (unknown origin)-bromoergocryptine complex expressed in Escherichia coli by spectrophotometric analysis; conditions: read-out: Ks
Cytochrome P450 3A4 [11] = target: T2, Cytochrome P450 3A4; experiment: Ratio of compound binding constant to ritonavir binding constant for C-terminal His-tagged wild type CYP3A4 (unknown origin)

T1 sequence (P08684 2-503 S119A limits assumed): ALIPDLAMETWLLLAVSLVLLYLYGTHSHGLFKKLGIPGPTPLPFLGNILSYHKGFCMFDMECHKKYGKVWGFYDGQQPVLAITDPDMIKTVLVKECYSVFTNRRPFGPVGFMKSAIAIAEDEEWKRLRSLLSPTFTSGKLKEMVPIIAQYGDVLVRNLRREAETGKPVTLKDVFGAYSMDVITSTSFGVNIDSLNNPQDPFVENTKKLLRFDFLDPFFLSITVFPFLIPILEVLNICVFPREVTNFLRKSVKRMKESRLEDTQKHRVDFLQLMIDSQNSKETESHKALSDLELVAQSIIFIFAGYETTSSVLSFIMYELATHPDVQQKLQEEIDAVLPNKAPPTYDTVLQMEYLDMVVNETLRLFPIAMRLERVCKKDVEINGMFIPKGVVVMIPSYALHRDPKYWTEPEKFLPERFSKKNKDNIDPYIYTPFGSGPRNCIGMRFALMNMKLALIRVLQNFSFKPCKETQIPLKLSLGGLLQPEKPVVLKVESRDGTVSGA

Structure (SMILES)	Tm (Cytochrome P450 3A4 [1])	Activity (Cytochrome P450 3A4 [2])	Tm (Cytochrome P450 3A4 [3])	Kd (Cytochrome P450 3A4 [4])	K (Cytochrome P450 3A4 [5])	Kd (Cytochrome P450 3A4 [6])	IC50 (Cytochrome P450 3A4 [7])	K (Cytochrome P450 3A4 [8])	selectivity ratio (CYP3A4)	Ratio (Cytochrome P450 3A4 [9])	Kd (Cytochrome P450 3A4 [10])	Ratio (Cytochrome P450 3A4 [11])
CC(C)c1nc(CN(C)C(=O)N[C@H](C(=O)N[C@H](CC[C@H](Cc2ccccc2)NC(=O)OCc2cnco2)Cc2ccccc2)C(C)C)cs1	53.2 °C	60%	54.8 °C	570 nM	0.2 s⁻¹	970 nM	3400 nM	2.2 s⁻¹	–	–	–	–
CC(C)c1nc(CN(C)C(=O)N[C@H](C(=O)N[C@H](CC[C@H](Cc2ccccc2)NC(=O)OCc2cnc[nH]2)Cc2ccccc2)C(C)C)cs1	55.5 °C	Not Active	56.5 °C	22 nM	0.17 s⁻¹	67 nM	280 nM	1.9 s⁻¹	2	2	–	–
CC(C)c1nc(CN(C)C(=O)N[C@H](C(=O)N[C@H](CC[C@H](Cc2ccccc2)NC(=O)OCc2cccnc2)Cc2ccccc2)C(C)C)cs1	55.6 °C	Active	57.2 °C	25 nM	0.32 s⁻¹	65 nM	130 nM	7 s⁻¹	–	2	5 nM	5
